From PubChem
LYP act: LYP phosphatase activators, primary screen, biochemical, DiFMUP fluorescence, 2 µM | 96,000 tested, 0.11% active | activation, % at 2 µM | Tyrosine-protein phosphatase non-receptor type 22 (Homo sapiens), Q9Y2R2 | recombinant LYP; 0 = plate median, 100 = signal doubled;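 active means activation at 2 µM above a set limit, the mean plus 5 SD, cut at about 37% in these data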
HIV Rev-RRE inh: HIV-1 Rev-RRE binding inhibitors, primary screen, biochemical, FRET, protein-RNA interaction. P05866. Rev peptide-RRE RNA binding. inhibition, % at 8 µM. 97,000 tested, 0.79% active. AID 704, 2007;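 active means inhibition above the screen-wide mean plus 3 SD, cut at about 35% in these data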
Target sequence (P05866 whole entry, looked up): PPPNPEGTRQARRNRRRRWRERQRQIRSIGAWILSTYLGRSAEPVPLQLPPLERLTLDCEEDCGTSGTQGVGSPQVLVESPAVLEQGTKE
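Assay system: Labelled RRE RNA duplex and labelled Rev peptide | Times: 5 min preincubation and 15 min binding, 25 °C | Detection: FRET, ex 480 nm, em 540 and 671 nm | Evaluation: % inhibition of FRET ratio versus controls | Benchmarks: DMSO wells as 0% and neomycin B wells as 100% inhibition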
PTK2B oligo ant: antagonists of Pyk2 self-association, primary screen, Q293 cells, FERM NanoBiT luminescence, HTS. active compounds read low. 99,000 tested, 0.83% active. z-score (the deposit names both 25 µM and 10 µM). Protein-tyrosine kinase 2-beta (Homo sapiens), Q14289;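 active means Z-score of -3 or lower, scaled per plate to the spread of control and sample wells; inactive means z-score above -3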;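 further: negative z-score means lost luminescence so less FERM oligomerization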
PTPN22 inh 2: PTPN22 phosphatase inhibitors, primary screen, biochemical, DiFMUP fluorescence, 2 µM. 96,000 tested, 0.21% active. inhibition, % at 2 µM. Tyrosine-protein phosphatase non-receptor type 22 (Homo sapiens), Q9Y2R2. recombinant LYP catalytic domain. AID 640, 2007;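 active means inhibition at 2 µM at or above a set limit, the screen mean plus 3 SD, cut at about 24% in these data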
A number is an active result; [ ] = dose if it differs, or a comment. Compounds with a hit are over-represented: about 1.8% of the library has one in this group of screens.

O=c1cc(C(F)(F)F)nc(-n2[nH]c3c(c2=O)CCCC3)[nH]1 was read as LYP act inactive, HIV Rev-RRE inh 67, PTK2B oligo ant inactive and PTPN22 inh 2 inactive.
Screening N#C/C(=C/c1ccc(N2CCCCCC2)o1)c1ccc(Cl)cc1 returned LYP act inactive, HIV Rev-RRE inh 97[fluorescence artefact?], PTK2B oligo ant inactive and PTPN22 inh 2 inactive.
For CCOc1ccccc1C(=O)Nc1cc(Cl)ccc1O the results were LYP act inactive, HIV Rev-RRE inh inactive, PTK2B oligo ant -3.7 and PTPN22 inh 2 inactive.
`Cc1ccc2nc(N3CCN(S(=O)(=O)c4ccc5c(c4)OCCO5)CC3)c(C#N)cc2c1` gave LYP act inactive, HIV Rev-RRE inh inactive, PTK2B oligo ant inactive and PTPN22 inh 2 inactive.
For CCN(CC)c1ccc(/C=c2/sc3nnc(-c4ccccc4C)n3c2=O)cc1 the results were LYP act inactive, HIV Rev-RRE inh 118[fluorescence artefact?], PTK2B oligo ant inactive and PTPN22 inh 2 inactive.
`CCOCCCNc1nc2c(C)cccn2c(=O)c1/C=C1\SC(=S)N(CC(C)C)C1=O` gave LYP act inactive, HIV Rev-RRE inh 44, PTK2B oligo ant inactive and PTPN22 inh 2 inactive.
Screening COc1ccc(OC)c(S(=O)(=O)Nc2ccc(Oc3ccccc3)cc2)c1 returned LYP act inactive, HIV Rev-RRE inh inactive, PTK2B oligo ant -3.6 and PTPN22 inh 2 inactive.
`CC(C)(C)C(=O)[C@@H]1[C@@H]2C(=O)N(Cc3ccccc3)C(=O)[C@@H]2[C@H]2c3ccccc3C=CN12` gave LYP act inactive, HIV Rev-RRE inh inactive and PTPN22 inh 2 inactive.
`CC1(C)CC(=O)C=C(NCCN2CCN(C(=O)Nc3ccccc3)CC2)C1` gave LYP act inactive, HIV Rev-RRE inh inactive, PTK2B oligo ant inactive and PTPN22 inh 2 inactive.
For O=C(O)c1nn(-c2ccccc2)c(-c2ccccc2)c1C(=O)c1ccccc1 the results were PTK2B oligo ant inactive.
For O=C(NNC(=O)c1cc(-c2ccc(Cl)cc2Cl)nc2ccccc12)Nc1ccccc1 the results were LYP act inactive, HIV Rev-RRE inh inactive, PTK2B oligo ant -3.5 and PTPN22 inh 2 inactive.
For Cc1cc(=O)oc(C)c1C(=O)Nc1ccc2ncccc2c1 the results were LYP act inactive, HIV Rev-RRE inh 125[fluorescence artefact?], PTK2B oligo ant inactive and PTPN22 inh 2 inactive.
CCN(CC)c1ccc(/C=C2\C(=O)N(c3ccc([N+](=O)[O-])cc3)N=C2N2CCOCC2)cc1 was read as LYP act inactive, HIV Rev-RRE inh inactive and PTPN22 inh 2 inactive.
For COc1ccc(C2C3=C(Nc4ncnn42)c2ccccc2CC3)cc1OC (configuration not stated) the results were LYP act inactive, HIV Rev-RRE inh inactive and PTPN22 inh 2 inactive.
COc1cc(C(=O)Nc2nc(-c3cccs3)cs2)cc(OC)c1OC was read as LYP act inactive, HIV Rev-RRE inh inactive, PTK2B oligo ant -4.3 and PTPN22 inh 2 inactive.
Cc1oc2cc3c(C(=O)N4CCN(c5ccccc5)CC4)c(C)oc3cc2c1C(=O)N1CCN(c2ccccc2)CC1 was read as LYP act inactive, HIV Rev-RRE inh inactive and PTPN22 inh 2 inactive.
For CCOC(=O)c1ccc(N2C(=O)C3CC=CCC3C2=O)cc1 (configuration not stated) the results were LYP act inactive, HIV Rev-RRE inh inactive, PTK2B oligo ant inactive and PTPN22 inh 2 inactive.
Clc1ccc(C(c2nnnn2CCc2ccccc2)N2CCSCC2)cc1 (configuration not stated) was read as LYP act inactive, HIV Rev-RRE inh inactive, PTK2B oligo ant inactive and PTPN22 inh 2 inactive.
Screening Cc1ccc(S(=O)(=O)Nc2ccc(-c3nnc(SCC#N)n3C)cc2)cc1 returned LYP act inactive, HIV Rev-RRE inh inactive, PTK2B oligo ant inactive and PTPN22 inh 2 inactive.
For CCCCOC(=O)Nc1cccc(C(C)=O)c1 the results were LYP act inactive, HIV Rev-RRE inh inactive, PTK2B oligo ant inactive and PTPN22 inh 2 inactive.
O=C(N/N=C/c1ccncc1)c1cc2c(ccc3ccccc32)o1 was read as LYP act inactive, HIV Rev-RRE inh inactive, PTK2B oligo ant inactive and PTPN22 inh 2 inactive.
`CC(=O)NC1C(=O)Nc2c1cccc2C(F)(F)F` (configuration not stated) gave LYP act inactive, HIV Rev-RRE inh inactive, PTK2B oligo ant inactive and PTPN22 inh 2 inactive.
`COc1ccc(NC(=O)c2ccccc2NC(=O)CSc2ccc(Cl)cc2)cc1` gave LYP act inactive, HIV Rev-RRE inh inactive, PTK2B oligo ant inactive and PTPN22 inh 2 inactive.
`CC1(C(=O)NC2CCCCCCC2)CC1(Cl)Cl` (configuration not stated) gave LYP act inactive, HIV Rev-RRE inh inactive, PTK2B oligo ant inactive and PTPN22 inh 2 inactive.
CC1Oc2ccccc2C=C1/C=C1/SC(N2CCOCC2)=NC1=O (configuration not stated) was read as LYP act inactive, HIV Rev-RRE inh 37, PTK2B oligo ant inactive and PTPN22 inh 2 inactive.
Cc1cc(=O)oc(C)c1C(=O)Nc1ccc2nsnc2c1 was read as LYP act inactive, HIV Rev-RRE inh inactive, PTK2B oligo ant inactive and PTPN22 inh 2 inactive.
`Cc1ccc(NC(=O)c2cc([N+](=O)[O-])ccc2NCc2cccnc2)cc1Cl` gave LYP act inactive, HIV Rev-RRE inh inactive, PTK2B oligo ant -3.7 and PTPN22 inh 2 inactive.
Screening COc1cc(C2C3CN(C)CC=C3C(C#N)=C(N)C2(C#N)C#N)ccc1OC(C)C (configuration not stated) returned PTK2B oligo ant inactive.
Screening COc1ccc(Cn2nc(C)n(N(C)c3ncc(C(F)(F)F)cc3Cl)c2=O)cc1 returned LYP act inactive, HIV Rev-RRE inh inactive, PTK2B oligo ant inactive and PTPN22 inh 2 inactive.
For Cc1ccc2nc(SCC(=O)Nc3cc(C(F)(F)F)ccc3N3CCOCC3)[nH]c2c1 the results were LYP act inactive, HIV Rev-RRE inh inactive, PTK2B oligo ant -3.5 and PTPN22 inh 2 inactive.
O=C(NC1CCCCC1)C(c1ccc2ncccc2c1)N(Cc1ccc(F)cc1)C(=O)c1cccs1 (configuration not stated) was read as LYP act inactive, HIV Rev-RRE inh inactive, PTK2B oligo ant -3.9 and PTPN22 inh 2 inactive.
N#CCCn1c(C2CCCCC2)nc2ccccc21 was read as LYP act inactive, HIV Rev-RRE inh inactive, PTK2B oligo ant inactive and PTPN22 inh 2 inactive.
Screening CCN(CC)c1ccc(N=Cc2ccc(N(CC)CC)cc2O)cc1 returned LYP act inactive, HIV Rev-RRE inh 96[fluorescence artefact?], PTK2B oligo ant inactive and PTPN22 inh 2 inactive.
Screening Cc1ccc(S(=O)(=O)N(CC(O)CN2C(=O)NC(C)(C)C2=O)c2ccccc2)cc1 (configuration not stated) returned LYP act inactive, HIV Rev-RRE inh inactive, PTK2B oligo ant inactive and PTPN22 inh 2 inactive.
For O=C(Nc1ccc2oc(-c3ccccc3F)nc2c1)c1ccc2c(c1)OCCO2 the results were LYP act inactive, HIV Rev-RRE inh inactive, PTK2B oligo ant -3.1 and PTPN22 inh 2 inactive.
`CCC(=O)N1CCc2cc(Br)cc(S(=O)(=O)NCC3CCCO3)c21` (configuration not stated) gave PTK2B oligo ant inactive.
O=C(Nc1ccc(-c2noc(CCc3ccccc3)n2)cc1)c1cccnc1 was read as PTK2B oligo ant -3.3.
